Measurements from article PMC7217734 (Journal of biomolecular structure & dynamics, 2019).
Residues, ends and D or L forms follow the SMILES beside them.

How the values were obtained:
[1] = target: T1, peptide 91a (coil 1A of vimentin) (Homo sapiens, UniProt P08670, A91E/F96L/I92R/N93L/Q126R/Q127R/T94A/V121L); experiment: Isothermal titration calorimetry; format: binding; details: NANO ITC; 374a 0.540mM in syringe, 91a 0.095mM in cell
T1 sequence (P08670 with tags, fused parts or gaps V121L/Q126R/Q127R limits assumed): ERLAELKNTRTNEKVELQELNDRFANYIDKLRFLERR
Outline: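 The peptides were dissolved in 10 mM Tris pH 8.0. In a low-volume nano calorimeter, the syringe peptide was titrated into the cell peptide in 20 injections of 2.5 µl. Raw heat rate was recorded in µJ/s, and each injection peak was integrated to µJ. The isotherm gave the dissociation constant and stoichiometry n.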

[2] = Dynamic light scattering; format: physicochemical; details: 25°C, 1 mg/ml; 50mM NaCl, 10mM Tris-HCl (pH 7.5); individual peptide

CC[C@H](C)[C@H](NC(=O)[C@H](CCC(=O)O)NC(=O)[C@@H](NC(=O)[C@H](CC(=O)O)NC(=O)[C@H](CC(C)C)NC(=O)[C@H](C)NC(=O)[C@H](CCSC)NC(=O)[C@H](CCCCN)NC(=O)[C@@H](NC(=O)[C@H](CC(N)=O)NC(=O)[C@H](CC(C)C)NC(=O)[C@H](CC(C)C)NC(=O)[C@H](CC(=O)O)NC(=O)[C@H](CCC(N)=O)NC(=O)[C@H](Cc1ccc(O)cc1)NC(=O)[C@H](CCC(=O)O)NC(=O)[C@H](CCCNC(=N)N)NC(=O)[C@H](CCC(=O)O)NC(=O)[C@H](CC(C)C)NC(=O)[C@H](CCCNC(=N)N)NC(=O)[C@H](C)NC(=O)[C@H](CC(C)C)NC(=O)[C@H](CCC(=O)O)NC(=O)[C@@H](N)CCC(=O)O)C(C)C)[C@@H](C)CC)C(=O)N[C@@H](C)C(=O)N[C@H](C(=O)N[C@@H](Cc1ccc(O)cc1)C(=O)N[C@@H](CCCNC(=N)N)C(=O)N[C@@H](CCCCN)C(=O)N[C@@H](CC(C)C)C(=O)N[C@@H](CC(C)C)C(=O)N[C@@H](CCC(=O)O)C(=O)N[C@@H](C)C(=O)N[C@@H](CC(C)C)C(=O)N[C@@H](CCC(=O)O)C(=O)N[C@@H](CO)C(=O)N[C@@H](CCCNC(=N)N)C(=O)O)[C@@H](C)O [peptide 374a] (H-EELARLEREYQDLLNVKMALDIEIATYRKLLEALESR-OH; N-terminus and C-terminus assumed)
stoichiometric ratio n [1]: ~1
thermodynamic character of interaction, in words [1]: enthalpy-driven interaction
aggregation by DLS, in words [2]: aggregation is occurring
